Reference: PMC9444296 (Investigative Radiology, 2022)

How the values were obtained:
CNS functions = test: CNS safety pharmacology; assay type: in vivo, rat; details: SD rats, single IV 0.1, 0.3, and 1.0 mmol/kg, functional observational battery
Summary of the method: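 GLP study in SD rats, 5/sex/group, given a single IV dose of 0, 0.1, 0.3 or 1 mmol/kg. A functional observational battery was run at 0.25, 0.75, 1.5 and 4 h post-dose: home-cage, hand-held and open-field observations, responses to stimuli, forelimb grip strength and body temperature.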

[1] = Pharmacokinetics in beagle dogs; assay type: in vivo, dog; details: for AUC: AUC 0-6h; for AUC / AUCINF / C0 / Cl / MRT / T1/2 / Vz: Gd by ICP-MS, NCA, n = 3
OAT3 = OAT3 (Homo sapiens, UniProt Q8TCC7); test: OAT3 inhibition, HEK293 cells; assay type: in vitro ADME; details: 1, 5, 10, 50, and 100 μM
OAT3, sequence (Q8TCC7 whole entry): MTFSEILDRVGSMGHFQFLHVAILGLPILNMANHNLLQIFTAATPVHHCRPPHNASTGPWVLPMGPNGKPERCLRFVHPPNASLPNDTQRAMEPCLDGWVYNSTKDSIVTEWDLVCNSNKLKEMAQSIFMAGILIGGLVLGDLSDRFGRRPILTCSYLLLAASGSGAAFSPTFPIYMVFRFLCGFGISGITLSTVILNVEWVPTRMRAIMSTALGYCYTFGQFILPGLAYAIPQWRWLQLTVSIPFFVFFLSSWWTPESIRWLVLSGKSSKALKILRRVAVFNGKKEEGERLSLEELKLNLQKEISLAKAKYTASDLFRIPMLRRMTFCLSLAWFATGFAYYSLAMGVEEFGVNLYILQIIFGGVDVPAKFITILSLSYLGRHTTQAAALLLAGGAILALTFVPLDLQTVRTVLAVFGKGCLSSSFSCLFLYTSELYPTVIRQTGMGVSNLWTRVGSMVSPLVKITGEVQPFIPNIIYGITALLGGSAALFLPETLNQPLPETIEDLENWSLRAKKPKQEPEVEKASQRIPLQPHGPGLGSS

r1 and r2 relaxivity = assay type: physicochemical
Summary of the method: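 For the 1.4 T conditions, test compound was prepared at 0.125, 0.25, 0.5, 1 and 2 mM in HSA (40 mg/mL), water or PBS. T1 and T2 were measured on a benchtop relaxometer at 37°C.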

[2] = Plasma stability, rat plasma; assay type: in vitro ADME; details: 0.5 mM, 37°C, HPLC; for average remaining percentage of intact MT218: n = 2
Summary of the method: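 Test compound at 0.5 mM was incubated in human, rat or dog plasma at 37°C for up to 48 h, with PBS as control. Samples were mixed with methanol, centrifuged, and the intact compound was quantified by analytical reversed-phase (C18) HPLC.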

CNR2 = CNR2 (Homo sapiens, UniProt P34972); test: SAFETYscan E/IC50 assay, CNR2; assay type: biochemical; details: concentration range 0.005 to 100 μM
CNR2, sequence (P34972 whole entry, the tested form may be a part): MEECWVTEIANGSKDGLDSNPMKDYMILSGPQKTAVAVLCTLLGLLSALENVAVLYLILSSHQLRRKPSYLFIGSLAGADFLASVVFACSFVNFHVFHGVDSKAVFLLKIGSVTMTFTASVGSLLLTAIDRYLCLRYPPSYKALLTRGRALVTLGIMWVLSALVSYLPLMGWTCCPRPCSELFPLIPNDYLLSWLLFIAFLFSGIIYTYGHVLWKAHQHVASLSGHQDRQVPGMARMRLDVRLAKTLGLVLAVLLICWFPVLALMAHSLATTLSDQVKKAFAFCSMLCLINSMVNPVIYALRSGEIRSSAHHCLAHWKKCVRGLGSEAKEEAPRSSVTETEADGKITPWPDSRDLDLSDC
Summary of the method: (§1)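 Contract-laboratory in vitro panel of 78 targets, run in agonist and/or antagonist modes under provider SOPs over 0.005 to 100 μM. Panel formats included enzyme fragment complementation, FLIPR-based cellular assays, kinase binding and enzymatic assays.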

[3] = Plasma protein binding, human plasma; assay type: in vitro ADME; details: 37°C, 3 min, 10 kDa ultrafiltration, Gd by ICP-OES, n = 4
Summary of the method: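 Test compound at 50, 80 or 110 μM was incubated with human, dog or rat plasma (alongside HSA 40 mg/mL and PBS) at 37°C for 3 min. Mixtures were kept overnight and centrifuged to remove insolubles. Gd was measured by ICP-OES, and the binding ratio was taken as bound over total concentration.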

MAOA = MAOA (Homo sapiens, UniProt P21397); test: SAFETYscan E/IC50 assay, MAOA; assay type: biochemical; details: concentration range 0.005 to 100 μM
MAOA, sequence (P21397 whole entry, species assumed): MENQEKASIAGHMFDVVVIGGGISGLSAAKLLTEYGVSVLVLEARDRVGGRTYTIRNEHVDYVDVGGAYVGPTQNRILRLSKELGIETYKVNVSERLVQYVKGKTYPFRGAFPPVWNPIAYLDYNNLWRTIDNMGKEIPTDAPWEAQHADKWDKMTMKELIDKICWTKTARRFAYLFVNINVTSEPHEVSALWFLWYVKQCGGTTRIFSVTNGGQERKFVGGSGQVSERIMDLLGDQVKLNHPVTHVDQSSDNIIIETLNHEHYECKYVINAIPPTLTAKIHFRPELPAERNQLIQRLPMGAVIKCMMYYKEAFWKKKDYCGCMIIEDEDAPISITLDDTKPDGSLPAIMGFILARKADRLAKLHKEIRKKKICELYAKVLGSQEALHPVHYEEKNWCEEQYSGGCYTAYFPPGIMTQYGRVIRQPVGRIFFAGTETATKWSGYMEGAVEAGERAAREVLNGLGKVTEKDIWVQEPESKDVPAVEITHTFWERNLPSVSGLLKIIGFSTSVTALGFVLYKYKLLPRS
Summary of the method: as §1

MATE1 = MATE1 (Homo sapiens, UniProt Q96FL8); test: MATE1 inhibition, HEK293 cells; assay type: in vitro ADME; details: 1, 5, 10, 50, and 100 μM
MATE1, sequence (Q96FL8 whole entry): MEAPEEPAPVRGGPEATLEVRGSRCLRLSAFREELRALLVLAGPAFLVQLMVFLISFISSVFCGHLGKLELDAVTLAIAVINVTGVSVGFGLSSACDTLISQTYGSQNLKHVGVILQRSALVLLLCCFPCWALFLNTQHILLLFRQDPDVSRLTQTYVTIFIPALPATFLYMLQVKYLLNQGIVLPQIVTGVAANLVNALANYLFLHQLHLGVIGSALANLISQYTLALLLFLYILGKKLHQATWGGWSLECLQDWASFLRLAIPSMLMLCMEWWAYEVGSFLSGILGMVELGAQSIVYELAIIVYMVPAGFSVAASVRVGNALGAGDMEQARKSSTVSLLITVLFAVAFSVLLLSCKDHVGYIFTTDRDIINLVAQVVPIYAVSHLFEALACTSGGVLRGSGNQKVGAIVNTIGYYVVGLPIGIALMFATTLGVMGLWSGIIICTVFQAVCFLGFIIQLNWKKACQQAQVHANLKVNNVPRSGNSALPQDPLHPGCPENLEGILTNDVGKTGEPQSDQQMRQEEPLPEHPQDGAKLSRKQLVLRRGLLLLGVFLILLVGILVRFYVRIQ

[4] = beagle dog ♀, 0.04 mmol/kg single IV
[5] = beagle dog ♀, 0.1 mmol/kg single IV
[6] = beagle dog ♀, 0.2 mmol/kg single IV
[7] = beagle dog ♂, 0.04 mmol/kg single IV
[8] = beagle dog ♂, 0.1 mmol/kg single IV
[9] = beagle dog ♂, 0.2 mmol/kg single IV

ZD2-N3-Gd(HP-DO3A) [MT218]
effect on parameters of CNS function (CNS functions): No MT218-related effect
AUC [1, 4]: 38160 ng·h/mL
AUC [1, 5]: 93960 ng·h/mL
AUC [1, 6]: 138990 ng·h/mL
AUC [1, 7]: 34800 ng·h/mL
AUC [1, 8]: 89520 ng·h/mL
AUC [1, 9]: 156540 ng·h/mL
AUC Ratio ([1]; AUC(dose)/AUC(low dose), beagle dog ♀, 0.04 mmol/kg): 1
AUC Ratio ([1]; AUC(dose)/AUC(low dose), beagle dog ♂, 0.04 mmol/kg): 1
AUC Ratio ([1]; AUC(high dose)/AUC(low dose), beagle dog ♀, 0.2 mmol/kg): 3.64
AUC Ratio ([1]; AUC(high dose)/AUC(low dose), beagle dog ♂, 0.2 mmol/kg): 4.50
AUC Ratio ([1]; AUC(middle dose)/AUC(low dose), beagle dog ♀, 0.1 mmol/kg): 2.46
AUC Ratio ([1]; AUC(middle dose)/AUC(low dose), beagle dog ♂, 0.1 mmol/kg): 2.57
AUCINF [1, 4]: 38470 ng·h/mL
C0 [1, 4]: 59.33 µg/mL
Cl [1, 4]: 2.734 mL/min/kg
MRT [1, 4]: 58.2 min
T1/2 [1, 4]: 44.4 min
Vz [1, 4]: 0.17599 L/kg
AUCINF [1, 5]: 94170 ng·h/mL
C0 [1, 5]: 146.59 µg/mL
Cl [1, 5]: 2.794 mL/min/kg
MRT [1, 5]: 57.6 min
T1/2 [1, 5]: 40.2 min
Vz [1, 5]: 0.16108 L/kg
AUCINF [1, 6]: 139150 ng·h/mL
C0 [1, 6]: 268.10 µg/mL
Cl [1, 6]: 3.7757 mL/min/kg
MRT [1, 6]: 47.4 min
T1/2 [1, 6]: 37.8 min
Vz [1, 6]: 0.20593 L/kg
AUCINF [1, 7]: 34940 ng·h/mL
C0 [1, 7]: 50.97 µg/mL
Cl [1, 7]: 3.0033 mL/min/kg
MRT [1, 7]: 60.6 min
T1/2 [1, 7]: 45.6 min
Vz [1, 7]: 0.19708 L/kg
AUCINF [1, 8]: 89780 ng·h/mL
C0 [1, 8]: 149.33 µg/mL
Cl [1, 8]: 2.9287 mL/min/kg
MRT [1, 8]: 57 min
T1/2 [1, 8]: 42 min
Vz [1, 8]: 0.17773 L/kg
AUCINF [1, 9]: 156900 ng·h/mL
C0 [1, 9]: 286.90 µg/mL
Cl [1, 9]: 3.367 mL/min/kg
MRT [1, 9]: 52.8 min
T1/2 [1, 9]: 41.4 min
Vz [1, 9]: 0.20164 L/kg
mean plasma elimination half-life (t1/2) ([1]; dogs, 0.1 mmol/kg IV): 41.4 min
inhibition of OAT3 transporter activity (OAT3): no inhibition potential
r1 Relaxivity (r1 and r2 relaxivity; 1.4 T, HSA aqueous solution (40 mg/mL), 37°C): 6.54 mM⁻¹ s⁻¹
r1 Relaxivity (r1 and r2 relaxivity; 1.4 T, PBS, 37°C): 6.58 mM⁻¹ s⁻¹
r1 Relaxivity (r1 and r2 relaxivity; 3.0 T, H2O, MRS 3000 scanner): 6.25 (H2O) mM^−1 s^−1
r1 Relaxivity (r1 and r2 relaxivity; 3.0 T, PBS): 6.16 mM⁻¹ s⁻¹
average remaining percentage of intact MT218 ([2]; 1 h): 74.87%
average remaining percentage of intact MT218 ([2]; 3 h): 20.54%
average remaining percentage of intact MT218 ([2]; 6 h): 4.61%
average remaining percentage of intact MT218 ([2]; 28 h): 0%
average remaining percentage of intact MT218 ([2]; 48 h): 0%
enzymatic degradation half-life (t1/2) [2]: 97.8 min
inhibition rate (CNR2): 12.4%
binding ratio to plasma proteins ([3]; 50 μM): 47.31%
binding ratio to plasma proteins ([3]; 80 μM): 45.15%
binding ratio to plasma proteins ([3]; 110 μM): 40.50%
inhibition rate (MAOA): 10.21%
inhibition of MATE1 transporter activity (MATE1): no inhibition potential
